In ChEMBL document CHEMBL1148795 (J Med Chem, 2007):
Activity calls are given as the source filed them. No cut-off for these calls is given here.

Key:
[1] = system: Human immunodeficiency virus 2; test: Antiviral activity against HIV2 ROD in human MT4 cells by MTT assay
[2] = system: Human immunodeficiency virus 1; test: Antiviral activity against HIV1 RF in human CEM-SS cells by XTT assay; format: functional, organism-based; conditions: for EC50: Human immunodeficiency virus 1, RF
[3] = system: Human immunodeficiency virus 1; test: Antiviral activity against HIV1 with RT Y181C mutation; format: functional, organism-based
Outline: (§1)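 Cytoprotection assay in CEM-SS cells infected with HIV-1 strains engineered to carry the NNRTI-resistance RT mutation (K103N or Y181C). Activity is expressed as the EC50 for protection of the cells from virus-induced cytopathic effect.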

[4] = system: Human immunodeficiency virus 1; test: Antiviral activity against HIV1 with RT K103N mutation; format: functional, organism-based
Outline: as §1

[5] = system: Human immunodeficiency virus 1; test: Antiviral activity against HIV1 3B in human MT4 cells by MTT assay; conditions: for EC50: Human immunodeficiency virus 1, 3B
[6] = Cytotoxicity against human CEM-SS cells by MTT assay; format: cell-based
[7] = Cytotoxicity against human MT4 cells by MTT assay; format: cell-based
[8] = molecular target: Human immunodeficiency virus type 1 reverse transcriptase (Human immunodeficiency virus 1, UniProt Q72547); test: Inhibition of HIV1 reverse transcriptase
[9] = Metabolic stability in rat plasma; format: ADME, cell-free
Outline: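 Compounds were incubated in reconstituted rat plasma (two lots, checked with a control compound), with 1,1-diphenylethylene as internal standard. Aliquot supernatants were analysed by HPLC with UV detection. Half-lives came from regression fits of concentration versus time and were averaged over at least two replicates.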

SMILES | Activity [1] | EC50 [2] [nM] | EC50 [3] [µM] | EC50 [4] [nM] | EC50 [5] [nM] | CC50 [6] [µM] | CC50 [7] [µM] | IC50 [8] [nM] | half-life [9] [min] | Activity [2] | Activity [5] | EC50 ([1]; Human immunodeficiency virus 2, ROD) [µM]
COc1c(C)cc(/C(=C\CCCc2nnc(C)o2)c2cc(C)c3onc(OC)c3c2)cc1C(=O)SC | inactive | 50 | > 100 | 400 | 140 | 5.7 | 7 | 470 | 864 | – | – | –
COC(=O)c1cc(/C(=C\CCc2nnc(C)o2)c2cccc(C#N)c2)cc(C)c1OC | inactive | – | > 100 | > 50000 | – | 4.5 | 8.1 | 29000 | 114 | inactive | inactive | –
COc1c(C)cc(/C(=C\CCCc2nnc(C)o2)c2cccc(C#N)c2)cc1C(=O)SC | inactive | 500 | > 100 | 1200 | 830 | 12 | 36 | 520 | 221 | – | – | –
COc1c(C)cc(/C(=C/CCc2nnc(C)o2)c2ccc3oc(=O)n(C)c3c2)cc1C(=O)SC | – | 600 | > 100 | 1000 | 690 | 5.9 | 12 | 2600 | 739 | – | – | 4.7
COc1c(C)cc(C(=CCCCc2nnc(C)o2)c2cc(C)c(OC)c(C(=O)SC)c2)cc1C(=O)SC | inactive | 2200 | > 100 | > 50000 | 1300 | 5.3 | 4.4 | 6700 | 76 | – | – | –
COC(=O)c1cc(/C(=C\CCc2nnc(C)o2)c2cc(C)c3onc(OC)c3c2)cc(C)c1OC | inactive | 360 | > 100 | 800 | 420 | 2.8 | 6.4 | 390 | 331 | – | – | –
COC(=O)c1cc(/C(=C\CCc2nnc(C)o2)c2cc(C)c3on(C)c(=O)c3c2)cc(C)c1OC | inactive | 3000 | > 100 | > 50000 | 2700 | 7.7 | 41 | 7400 | 220 | – | – | –
COc1c(C)cc(/C(=C\CCCc2nnc(C)o2)c2ccc(C#N)cc2)cc1C(=O)SC | inactive | 600 | > 100 | 2300 | 360 | 8.9 | 36 | 3200 | 45 | – | – | –
COc1c(C)cc(/C(=C\CCc2nnc(C)o2)c2cc(C)c3onc(OC)c3c2)cc1C(=O)SC | inactive | 520 | > 100 | > 50000 | 810 | 2.1 | 4.4 | 900 | 1090 | – | – | –
COc1c(C)cc(/C(=C/CCCc2nnc(C)o2)c2ccc(C#N)cc2)cc1C(=O)SC | inactive | – | > 100 | > 50000 | – | 4.8 | 7.6 | 450 | 41.5 | inactive | inactive | –
